{"source": "paper PMC6587324", "about": "(ChemistryOpen, 2019)", "key": {"integrin α5β1 [1]": {"target": "T1, integrin α5β1 (Homo sapiens, UniProt P05556+P08648)", "conditions": "read-out: α5β1 IC50; cited from earlier work"}, "integrin α5β1 [2]": {"target": "T1, integrin α5β1", "experiment": "Integrin α5β1 binding assay"}, "human integrin αvβ3": {"target": "human integrin αvβ3 (Homo sapiens, UniProt P05106+P06756)", "format": "binding", "conditions": "SD", "outline": "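Immobilized isolated human αvβ3 integrin incubated with biotinylated vitronectin (1 μg mL−1) plus test compound over 10−5–10−12 M. Bound biotinylated vitronectin measured. IC50 taken as the concentration giving 50 % inhibition of vitronectin binding, calculated from the concentration-response data. Values are mean ± standard deviation of duplicate measurements.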"}}, "note": "Where two headings read alike, the source gives them in different places."}
{"smiles": "N=C(N)NCCC[C@@H]1NC(=O)C[C@H]2NC(=O)[C@H](CNC(=O)[C@H](CC(=O)O)NC(=O)CNC1=O)N(Cc1ccccc1)C2=O", "note": "[compound 1, cyclo[DKP‐RGD]]", "values": [{"measurement": "IC50", "setting": "integrin α5β1 [1]", "value": 0.532, "unit": "µM"}]}
{"smiles": "N=C(N)NCCC[C@@H]1NC(=O)CNC(=O)C[C@@H](C(=O)O)NC(=O)C[C@H]2NC(=O)[C@H](CNC1=O)N(Cc1ccccc1)C2=O", "note": "[compound 3, cyclo[DKP‐isoDGR]]", "values": [{"measurement": "IC50", "setting": "integrin α5β1 [2]", "value": 1.07, "unit": "µM"}]}
{"smiles": "COc1ccc(C[C@H]2NC(=O)/C=C/C[C@@H]([C@H](C)[C@@H](OC(=O)CNC(=O)OCc3ccc(NC(=O)[C@H](C)NC(=O)[C@@H](NC(=O)CCc4cn(CCOCCOCCOCCOCC(=O)NCc5ccc(CN6C(=O)[C@H]7CC(=O)N[C@@H](CCCNC(=N)N)C(=O)NCC(=O)N[C@@H](CC(=O)O)C(=O)NC[C@H]6C(=O)N7)cc5)nn4)C(C)C)cc3)[C@@H](Cl)c3ccccc3)OC(=O)[C@H](CC(C)C)OC(=O)C(C)(C)CNC2=O)cc1Cl", "note": "[compound 10, cyclo[DKP‐RGD]‐PEG4‐Val−Ala‐PABC‐Cry‐55gly]", "values": [{"measurement": "IC50", "setting": "human integrin αvβ3", "value": "0.0072 ± 0.0015", "unit": "µM"}]}
{"smiles": "COc1ccc(C[C@H]2NC(=O)/C=C/C[C@@H]([C@H](C)[C@@H](OC(=O)CNC(=O)OCc3ccc(NC(=O)[C@H](C)NC(=O)[C@@H](NC(=O)CCc4cn(CCOCCOCCOCCOCC(=O)NCc5ccc(CN6C(=O)[C@H]7CC(=O)N[C@H](C(=O)O)CC(=O)NCC(=O)N[C@@H](CCCNC(=N)N)C(=O)NC[C@H]6C(=O)N7)cc5)nn4)C(C)C)cc3)[C@@H](Cl)c3ccccc3)OC(=O)[C@H](CC(C)C)OC(=O)C(C)(C)CNC2=O)cc1Cl", "note": "[compound 11, cyclo[DKP‐isoDGR]‐PEG4‐Val−Ala‐PABC‐Cry‐55gly]", "values": [{"measurement": "IC50", "setting": "human integrin αvβ3", "value": "0.0055 ± 0.0028", "unit": "µM"}]}
{"smiles": "COc1ccc(C[C@H]2NC(=O)/C=C/C[C@@H]([C@H](C)[C@@H](OC(=O)CNC(=O)CCc3cn(CCOCCOCCOCCOCC(=O)NCc4ccc(CN5C(=O)[C@H]6CC(=O)N[C@@H](CCCNC(=N)N)C(=O)NCC(=O)N[C@@H](CC(=O)O)C(=O)NC[C@H]5C(=O)N6)cc4)nn3)[C@@H](Cl)c3ccccc3)OC(=O)[C@H](CC(C)C)OC(=O)C(C)(C)CNC2=O)cc1Cl", "note": "[compound 13, cyclo[DKP‐RGD]‐PEG4‐uncl‐Cry‐55gly]", "values": [{"measurement": "IC50", "setting": "human integrin αvβ3", "value": "0.0241 ± 0.001", "unit": "µM"}]}
{"smiles": "COc1ccc(C[C@H]2NC(=O)/C=C/C[C@@H]([C@H](C)[C@@H](OC(=O)CNC(=O)CCc3cn(CCOCCOCCOCCOCC(=O)NCc4ccc(CN5C(=O)[C@H]6CC(=O)N[C@H](C(=O)O)CC(=O)NCC(=O)N[C@@H](CCCNC(=N)N)C(=O)NC[C@H]5C(=O)N6)cc4)nn3)[C@@H](Cl)c3ccccc3)OC(=O)[C@H](CC(C)C)OC(=O)C(C)(C)CNC2=O)cc1Cl", "note": "[compound 14, cyclo[DKP‐isoDGR]‐PEG4‐uncl‐Cry‐55gly]", "values": [{"measurement": "IC50", "setting": "human integrin αvβ3", "value": "0.0102 ± 0.0004", "unit": "µM"}]}
